# Screening data: PubChem, several laboratories
# An excerpt weighted towards active compounds, which were near 0.51% of everything screened.
# aDG glyco up – activators of alpha-DG glycosylation, primary screen, uHTS, Pro5-aDG cells, AlphaScreen; activation, % at 10 µM; 360,000 compounds, 0.22% hits; AID 624168, 2012; alpha-DG glycosylation AlphaScreen (IIH6); 0% Pro5, 100% B10-LARGE cell signal;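 active = activation of at least 8% versus controls, or a plate z-score of at least 8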;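 note: Pro5 are CHO cells carrying HIG-tagged alpha-DG that lacks glycosylation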
# T cell HTS – modulators of CD8 T cell-vesicle binding, primary screen, mouse 2C CD8+ T cells, flow cytometry; 2C CD8+ T cell-vesicle binding; stronger effect = lower value; 330,000 compounds, 0.068% hits; response (vesicle binding), % at 7 µM;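 active = response, share of CD8 T cells binding vesicles, and their 90th percentile fluorescence all below set limits, cut at about 80% in these data, passing the limit was not always enough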;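 note: values below 100% mean blocked vesicle binding to the CD8+ T cells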
#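 Material: murine 2C transgenic CD8+ T lymphocytes / Also added: QL9-peptide-loaded Drosophila micro-vesicles bearing Ld, ICAM-1 and B7-1 / Schedule: binding step 1.5 h, 37 °C, antibody labelling 20 min, ice / Signal: flow cytometry, PE anti-B7-1 (FL2) versus Alexa647 anti-CD8 (FL8), PFA-fixed / Evaluation: percent CD8+ FL2 mean versus row control / Benchmarks: naked versus QL9-loaded vesicles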
# Rce1 inhib – yeast Rce1p protease inhibitors, primary screen, biochemical, fluorescence, cell-free homogeneous; yeast membranes, quenched prenylated peptide cleavage fluorescence; calls only; 290,000 compounds, 0.27% hits; CAAX prenyl protease 2 (Saccharomyces cerevisiae (strain ATCC 204508 / S288c)), Q03530;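 active = fall in fluorescence gain of 50% or more versus controls, with final raw signal at or below 3038400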
# Target sequence (Q03530 whole entry, looked up): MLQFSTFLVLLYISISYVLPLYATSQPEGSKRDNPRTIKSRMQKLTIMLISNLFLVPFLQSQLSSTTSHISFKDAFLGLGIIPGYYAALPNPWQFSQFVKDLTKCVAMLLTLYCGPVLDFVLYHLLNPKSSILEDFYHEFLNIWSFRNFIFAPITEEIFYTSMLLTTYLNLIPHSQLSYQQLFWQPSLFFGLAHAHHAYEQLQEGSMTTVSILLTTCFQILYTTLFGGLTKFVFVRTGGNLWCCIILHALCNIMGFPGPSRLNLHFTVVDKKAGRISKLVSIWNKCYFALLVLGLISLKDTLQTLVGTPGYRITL
# PolyA inh – polyadenylation inhibitors in yeast reporter cells, primary screen, luminescence, S. cerevisiae. 300,000 compounds, 0.02% hits. activity score, % at 12 µM. S. cerevisiae SKY197-pL101 polyadenylation reporter, beta-gal luminescence; efflux-impaired pdr1/pdr3 knockout yeast; score 100 = 6 SD above DMSO;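 active = lowest replicate activity score at least 50, where 100 means six control SD above control mean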;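 note: yeast exposed to compound for 9 h at 30 °C; higher score means more reporter readthrough which indicates perturbed polyadenylation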
# Numbers stand for hits; - = inactive; ? = inconclusive; . = no result shown; + = active, no number; ! = not confirmed by another sample.
SMILES,aDG glyco up,T cell HTS,Rce1 inhib,PolyA inh
CCCNC(=O)C1(C)CCCN(C(=O)c2cccc(Cl)c2)C1 (centres undefined),-,.,.,.
CCOC(=O)N1CCN(C(=O)CCCn2nnnc2CN2CCC(C)CC2)CC1,-,-,-,-
CSc1ccc(/C=C/C(=O)OCC(=O)NC2CC2)cc1,-,-,.,.
Cc1ccc(C(=O)Nc2ccc3c(c2)C(=O)N(CC2CCCO2)C3=O)cc1 (centres undefined),-,65,-,-
CCOC(=O)C1=C(C(=O)OCC)N(CC2CCCCC2)CCC1=O,-,.,.,.
CCC(CNc1cc(OC)cc2cccnc12)NC1CCCCC1 (centres undefined),7.1,-,-,-
CC1CCCCN1CCNC(=O)CCc1nnc2n(Cc3ccccc3)c(=O)c3ccccc3n12 (centres undefined),-,-,-,-
O=S(=O)(NCc1ccncc1)c1ccc(Br)s1,8.9,-,-,-
CCOC(=O)c1nc2cc3n(c(C)c-2c1C)C(C)C(CC)=C3C (centres undefined),-,-,+,-
COc1ccc(CN2C(=O)C(C)Nc3ncnc(N4CCN(c5ccccn5)CC4)c32)cc1 (centres undefined),-,0.0,.,.
Cc1ccc(C)c(S(=O)(=O)N(C)c2ccc(OC(=O)C3CCN(C(=O)Nc4ccccc4)CC3)cc2)c1,-,.,.,.
CN=c1sc2c(n1C)C(=O)c1ccccc1C2=O,13,.,.,.
O=S(=O)(Nc1cccc2ccccc12)N1CCCC1,-,-,+,-
Clc1ccc(CN2CCc3c([nH]c4ccccc34)C2)cc1Cl,-,-,+,-
Fc1ccc2[nH]c3c(N4CCc5ccccc5C4)ncnc3c2c1,-,-,.,-
COc1cc(OC)cc(N2C(=O)CC(N3CCC(C(=O)N4CCCCC4)CC3)C2=O)c1 (centres undefined),-,-,-,-
CC1CCCC(C)N1CCNC(=O)CCc1nnc2n(Cc3ccccc3)c(=O)c3ccccc3n12 (centres undefined),-,0.0,-,-
O=C1NC(c2ccc(Br)cc2)Nc2ccccc21 (centres undefined),-,-,+,-
Cn1c(=N)n(CC(=O)c2ccc(Br)s2)c2ccccc21,13.4,-,-,-
CCCCOC(=O)c1ccc(NC(=O)C(=O)NCc2ccncc2)cc1,-,0.0,-,-
O=C(Cn1c2ccccc2c(=O)c2ccccc21)Nc1ccccc1F,-,-,+,-
Cc1cc(=O)[nH]c(SC(C)C(=O)Nc2cccc3ccccc23)n1 (centres undefined),-,-,-,-
O=c1c2ccccc2nc2n1CCCCN2,-,-,+,-
COc1ccc(CC(=O)OCC(=O)Nc2ccc(Br)cc2)cc1,-,-,+,-
COc1ccc(CNC(=O)c2ccccc2NS(C)(=O)=O)cc1,-,-,+,-
SMILES,aDG glyco up,T cell HTS,Rce1 inhib,PolyA inh
CN(C)S(=O)(=O)c1ccc(Cl)c(C(=O)NNC(=O)Cn2ccc(C(F)(F)F)n2)c1,-,.,.,.
Brc1ccc2[nH]c3c(N4CCc5ccccc5C4)ncnc3c2c1,.,-,-,-
CC(=O)N1CCN(S(=O)(=O)c2ccc(C)cc2)C1C (centres undefined),-,-,-,-
Cc1cc2nccnc2cc1C,-,.,.,.
CCN(CC)CCN(C(=O)c1cc2ccccc2cc1OC)c1nc2ccc(F)cc2s1,-,-,+,-
O=C(Nc1ccc2nc(C(F)(F)F)[nH]c2c1)[C@@H]1O[C@H](CO)[C@@H](O)[C@H]1O,-,.,.,.
NC(=O)CCCn1c(C(=O)c2cc(Cl)c(N)c(Cl)c2)c2ccc(C(F)(F)F)cc2[n+]1[O-],-,-,+,-
CCCCN1C(=O)C(=O)N(CC(=O)Nc2cc(Cl)ccc2OC)C1=O,-,-,.,.
CC(O)(c1cccnc1)c1nc(-c2ccc3ccccc3c2)cs1 (centres undefined),-,.,.,.
COc1ccc(-c2cc(C(=O)OCC(=O)N3CCOCC3)c3ccccc3n2)cc1,-,-,.,.
O=C(NN1C(=O)c2ccccc2NC1c1ccoc1)c1ccccc1 (centres undefined),-,-,-,-
Nc1ccc2c(c1)C1(CCC2)NC(=O)NC1=O (centres undefined),-,.,.,.
CCC(=O)Nc1cc(-c2nn(CC(=O)N3CCCCC3)c(=O)c3ccccc23)ccc1N1CCOCC1,-,-,+,-
Cc1cc(C(=O)N[C@H](c2ccccc2)[C@@]2(C)C[C@@H]2[C@@H](C)C(=O)Nc2ccc3ccccc3c2)n(C)n1,-,-,+,-
COC(=O)c1sc2cnccc2c1N,-,-,+,-
CC(=O)c1cccc(NC(=O)c2cc(=O)[nH]c3ccccc23)c1,-,-,-,-
CC(Oc1ccc2c3c(c(=O)oc2c1)CCCC3)C(=O)NC1CC(C)(C)NC(C)(C)C1 (centres undefined),-,-,+,?
CCOC(=O)Cc1csc(NC(=O)CCCc2ccccc2)n1,-,0.0,-,-
Cc1cc(C)c2c(CN3CCN(Cc4ccc5c(c4)OCO5)CC3)cc(=O)oc2c1C,-,-,-,-
CCOC(=O)Cc1c(Cl)c2ccccc2[nH]c1=O,-,-,-,-
Cc1ccccc1COC(=O)CCC1=NS(=O)(=O)c2ccccc2N1,-,-,-,-
CC(=O)NN1C(=O)c2ccccc2NC1c1ccoc1 (centres undefined),-,-,+,-
Cc1ccccc1-n1c(SCC(=O)N2CCOCC2)nc(O)c(Cc2ccccc2)c1=O,-,-,-,-
Nc1ccc2c(C(F)(F)F)cc(C(F)(F)F)nc2n1,-,-,+,-
COc1cc(OC)cc(-c2oc(=O)c3cc(OC)c(OC)cc3c2C(F)(F)F)c1,-,60.3,.,.
SMILES,aDG glyco up,T cell HTS,Rce1 inhib,PolyA inh
CSc1ccc(/C=C/C(=O)OCC(=O)NC(C)C)cc1,-,-,+,-
C=CCNc1nc(-c2c(C)nc3sccn23)cs1,-,-,-,-
Cc1ccc2[nH]c3c(N4CCc5ccccc5C4)ncnc3c2c1,6.7,-,-,-
CCN(CC)CCN(C(=O)c1cc2ccccc2cc1OC)c1nc2ccc(OC)cc2s1,-,-,-,-
COC(OC)C1(CCc2ccccc2)NC(=O)NC1=O (centres undefined),-,.,.,.
Oc1ccc(-c2nc3ccccn3c2NCc2ccco2)cc1,-,-,+,?
CCOC(=O)C1c2cccc(O)c2CCN1C(C)=O (centres undefined),-,.,.,.
COc1ccc(CC(=O)N/N=C(\C)CC(=O)Nc2ccc3c(c2)OCCO3)cc1OC,-,-,-,-
CCSc1ccc([C@@H]2[C@@H]3C(=O)N(C)C(=O)[C@@H]3[C@]3(C(=O)OC)CCCCN23)cc1OC,-,0.0,.,.
CCOC(=O)C1=C(CC)OC(N)=C(C#N)C1c1ccc(OC)c(C)c1OC (centres undefined),-,-,-,-
CCN1CCN(c2ccccc2NC(=O)c2ccc(-n3cccn3)cc2)CC1,-,-,.,.
